Source: ChEMBL document CHEMBL2093137, “WHO-TDR NTD Screening”
In brackets after ≈: the same amount, converted by molar mass.

Legend:
[1] = WHO-TDR: Cytotoxicity; type: toxicity, cell-based; details: human, MRC5 cells
Plasmodium falciparum K1 = assay: WHO-TDR: Malaria; type: functional, organism-based, Homo sapiens; details: Erythrocyte
How it was run: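 Life Chemicals supplied the diverse library of 10,000 compounds, which had been filtered for drug-likeness and reactive groups. Each was screened against the K1 strain of Plasmodium falciparum at its intra-erythrocytic stage in human red blood cells, using previously published standard procedures and a reference drug as positive control. The table reports IC50 for antiplasmodial potency.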

Trypanosoma cruzi = assay: WHO-TDR: Chagas disease; type: functional, organism-based, Homo sapiens; details: MRC5
How it was run: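 A diverse library of 10,000 compounds from Life Chemicals, filtered for drug-likeness and reactive groups, was screened against intracellular amastigotes of Trypanosoma cruzi Tulahuen CL2 beta-galactosidase strain. The parasites were grown in MRC-5SV2 human lung fibroblast host cells, and a reference drug served as positive control under previously published standard procedures. Antiparasitic potency is given as IC50.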

[2] = tested on: Trypanosoma brucei brucei; assay: WHO-TDR: Human African Trypanosomiasis (HAT); type: functional, organism-based; details: Squib-427
How it was run: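 Following previously published standard procedures, with reference drugs as positive controls, a whole-organism assay was run against bloodstream-form Trypanosoma brucei, Squib 427 strain. The compounds, 10,000 in all, came from a diverse Life Chemicals library filtered for drug-likeness and reactive groups. Reported values are IC50 for antiparasitic potency.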

Leishmania infantum = assay: WHO-TDR: Leishmaniasis; type: functional, organism-based, Mus musculus; details: Macrophage
How it was run: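 IC50 values describe antiparasitic potency in this whole-organism screen. Leishmania infantum MHOM/MA(BE)/67 amastigotes were tested inside murine peritoneal macrophages against a 10,000-compound diverse Life Chemicals library. A reference drug served as positive control.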

Schistosoma mansoni = assay: WHO-TDR: Schistosomiasis; type: functional; parameters: concentration or dose not given beside the values
How it was run: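 A diverse library of 10,000 compounds from Life Chemicals, filtered for drug-likeness and reactive groups, was screened against whole larval and/or adult Schistosoma mansoni worms of the Puerto Rican strain. Previously published standard procedures were followed, with a reference drug as positive control. Activity is given as percent inhibition and as IC50.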

Onchocerca ochengi [3] = assay: (§1) WHO-TDR: Onchocerciasis; type: functional; parameters: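 at 12.5 µM on microfilariae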
How it was run: (§2)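 A diverse library of 10,000 compounds from Life Chemicals, filtered for drug-likeness and reactive groups, was screened against whole microfilariae of Onchocerca ochengi or Onchocerca lienalis. These animal pathogens served as stand-ins for the human parasite. Activity is given as percent inhibition and as IC50.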

Onchocerca ochengi [4] = assay: as §1; type: functional; parameters: concentration or dose not given beside the values; how it was run: as §2; remark: listed apart in the source

Compound	IC50 (Plasmodium falciparum K1) [mg/L]	IC50 [2] [mg/L]	IC50 (Leishmania infantum) [mg/L]	IC50 [1] [mg/L]	IC50 (Trypanosoma cruzi) [mg/L]	% Inhibition (Schistosoma mansoni) [%]	% Inhibition (Onchocerca ochengi [3]) [%]	% Inhibition (Onchocerca ochengi [4]) [%]
Cc1ccc(NC(=O)CN2CCC(C(=O)NCCc3c[nH]c4ccccc34)CC2)c(C)c1	> 13	> 13	> 13	> 13	4.92 (≈ 11.4 µM)	0	100	0
CCC(CO)Nc1nc(Nc2ccc(C)c(C)c2)c2nccnc2n1 (stereo not drawn)	> 10.2	3.66 (≈ 10.8 µM)	> 10.2	> 10.2	> 10.2	0	100	0
NC(=O)c1csc(NC(=O)C2(c3ccc(Cl)cc3)CCCC2)n1	> 10.5	3.72 (≈ 10.6 µM)	> 10.5	> 10.5	> 10.5	0	100	0
O=C(NC1CCCC1)c1csc(NC(=O)c2cccs2)n1	> 9.64	> 9.64	> 9.64	> 9.64	> 9.64	0	100	0
CCOc1ccc(N2CC(CNS(=O)(=O)c3c(C)cc(C)cc3C)CC2=O)cc1 (stereo not drawn)	> 12.5	> 12.5	> 12.5	> 12.5	> 12.5	0	100	0
CCOc1ccc(N2CC(CNS(=O)(=O)c3cccc(C(F)(F)F)c3)CC2=O)cc1 (stereo not drawn)	> 13.3	> 13.3	> 13.3	> 13.3	> 13.3	0	100	0
O=C(NCC1CC(=O)N(c2ccc(Cl)cc2)C1)NC1CCCCC1 (stereo not drawn)	> 10.5	> 10.5	> 10.5	> 10.5	> 10.5	0	0	100
CC(C)CCN1C(=O)CCc2cc(NC(=O)COc3ccc(Cl)cc3)ccc21	7.34 (≈ 18.3 µM)	3.89 (≈ 9.71 µM)	> 12	> 12	3.45 (≈ 8.61 µM)	0	100	0
CC(C)CCN1C(=O)CCc2cc(NC(=O)c3cccc(Br)c3)ccc21	> 12.5	3.5 (≈ 8.42 µM)	> 12.5	> 12.5	3.35 (≈ 8.08 µM)	0	100	0
CCCN1C(=O)CCc2cc(NS(=O)(=O)c3ccc(F)cc3)ccc21	> 10.9	3.56 (≈ 9.83 µM)	> 10.9	> 10.9	10.9 (≈ 30 µM)	0	100	0
COc1ccc(Cl)cc1S(=O)(=O)Nc1ccc2c(c1)CCC(=O)N2CCC(C)C	> 13.1	10.2 (≈ 23.4 µM)	> 13.1	> 13.1	> 13.1	0	100	0
CN1CCN(C(CNC(=O)c2c(F)cccc2F)c2ccsc2)CC1 (stereo not drawn)	> 11	> 11	> 11	> 11	0.406 (≈ 1.11 µM)	0	0	0
O=S(=O)(Nc1nc2c(Cl)cccc2s1)c1ccc(Cl)cc1	> 10.8	> 10.8	> 10.8	> 10.8	10.2 (≈ 28.4 µM)	0	100	0
O=S(=O)(Nc1nc2c(Cl)cccc2s1)c1ccc(Cl)s1	> 11	> 11	> 11	> 11	10.4 (≈ 28.5 µM)	0	100	0

Further lines, with some results ahead:

IC50 (Plasmodium falciparum K1) [mg/L]	IC50 [2] [mg/L]	IC50 (Leishmania infantum) [mg/L]	Compound	IC50 [1] [mg/L]	IC50 (Trypanosoma cruzi) [mg/L]	% Inhibition (Schistosoma mansoni) [%]	% Inhibition (Onchocerca ochengi [3]) [%]	% Inhibition (Onchocerca ochengi [4]) [%]
> 12.4	> 12.4	1.84 (≈ 4.46 µM)	O=C(NCCn1nc(-c2ccco2)ccc1=O)C1c2ccccc2Oc2ccccc21	> 12.4	> 12.4	0	0	0
> 13.4	> 13.4	0.695 (≈ 1.55 µM)	O=C(CN1CCC(C(=O)Nc2ccc(Oc3ccccc3)cc2)CC1)Nc1ccc(F)cc1	> 13.4	> 13.4	0	0	0
2.66 (≈ 6.23 µM)	4.1 (≈ 9.6 µM)	4.15 (≈ 9.71 µM)	COc1ccccc1N1CCN(c2nc(Nc3ccc(C)cc3)c3nccnc3n2)CC1	4.5 (≈ 10.5 µM)	3.44 (≈ 8.05 µM)	25	100	0
> 12.7	> 12.7	6.56 (≈ 15.5 µM)	COc1ccc(N2CCN(C(=O)c3csc(NC(=O)c4ccccc4)n3)CC2)cc1	> 12.7	> 12.7	0	100	0
> 12.8	> 12.8	> 12.8	Cc1[nH]c2ccccc2c1S(=O)(=O)CCNC(=O)Nc1ccc(C(F)(F)F)cc1	> 12.8	> 12.8	0	100	0
> 14.1	> 14.1	> 14.1	Cc1c(S(=O)(=O)CCNC(=O)NC2CCCCC2)c2ccccc2n1Cc1ccc(F)cc1	> 14.1	> 14.1	0	100	0
> 11.5	> 11.5	> 11.5	O=C1CC(CNS(=O)(=O)c2ccccc2F)CN1c1ccc(Cl)cc1 (stereo not drawn)	> 11.5	> 11.5	0	100	0
> 13	4.25 (≈ 9.83 µM)	> 13	O=C1CC(CNS(=O)(=O)c2ccccc2C(F)(F)F)CN1c1ccc(Cl)cc1 (stereo not drawn)	> 13	4.11 (≈ 9.49 µM)	0	100	0
> 10.9	> 10.9	> 10.9	O=C(NCC1CC(=O)N(c2ccc(Cl)cc2)C1)Nc1ccccc1F (stereo not drawn)	> 10.9	> 10.9	0	100	0
> 12.1	> 12.1	> 12.1	COc1ccc(CCNC(=O)NCC2CC(=O)N(c3ccc(Cl)cc3)C2)cc1 (stereo not drawn)	> 12.1	6.28 (≈ 15.6 µM)	0	100	75
> 11.7	3.89 (≈ 9.95 µM)	> 11.7	CCCOc1nn(CCC)cc1C(=O)N1CCN(c2ccccc2Cl)CC1	> 11.7	3.06 (≈ 7.83 µM)	0	100	0
6.04 (≈ 15 µM)	4.85 (≈ 12 µM)	> 12.1	O=C(NCc1cccs1)c1cn(Cc2ccccc2)nc1OCc1ccccc1	2.72 (≈ 6.74 µM)	2.09 (≈ 5.18 µM)	0	100	0
> 11.5	0.416 (≈ 1.08 µM)	> 11.5	Cc1ccc(C)c(C(=O)Nc2ccc3c(c2)CCC(=O)N3Cc2ccccc2)c1	> 11.5	> 11.5	0	75	0
8.47 (≈ 24.2 µM)	0.395 (≈ 1.13 µM)	> 10.5	CN(C)C(CNC(=O)c1ccc(-c2ccccc2)cc1)c1ccsc1 (stereo not drawn)	> 10.5	3.32 (≈ 9.49 µM)	0	0	0
> 10.7	> 10.7	> 10.7	CN1CCN(C(CNC(=O)CCc2ccccc2)c2ccsc2)CC1 (stereo not drawn)	> 10.7	0.498 (≈ 1.39 µM)	0	0	0
> 12.2	> 12.2	> 12.2	O=S(=O)(Nc1cccc(-c2nc3ccccc3s2)c1)c1ccc(Cl)s1	> 12.2	4.01 (≈ 9.85 µM)	0	100	0
> 12.7	4.11 (≈ 9.71 µM)	> 12.7	Cc1cccc(NC(=O)Cn2cc(S(=O)(=O)c3ccc(F)cc3)c3ccccc32)n1	> 12.7	4.41 (≈ 10.4 µM)	0	100	0
